# Hits are enriched below; roughly 3.9% of the tested compounds scored in any of these assays.
# HIF activator: HIF pathway transcriptional activation | U2OS HRE-luciferase reporter, luminescence; normalized: DMSO 0%, desferrioxamine 100% | activation, % at 7.5 µM (by protocol) | actives 0.32% (n = 300,000) | AID 1910;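 active = mean activation of at least 10% of the iron chelator positive control signal, with at least half of replicates also reaching 10%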
# AHR activator: activators of human aryl hydrocarbon receptor; P35869; AHR-responsive luciferase reporter cells, luminescence; activation, % at 5 µM; actives 2.5% (n = 320,000); in the data active = activation above about 47%;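 note: 0% = vehicle wells and 100% = reference agonist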
# GAA850 FXN act: activators of GAA850 frataxin (FXN) promoter; HEK293 lucGAA850 FXN promoter luciferase reporter, 24 h; percent of 10 µM SAHA response; activation, % at 6 µM; actives 0.56% (n = 360,000); AID 540364;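 active = activation above the average of all compounds screened plus 3 SD, cutoff fixed separately per campaign, cut at about 7.5% in these data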;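 note: 0% = DMSO wells and 100% = 10 µM SAHA wells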
# SR-BI HDL uptake: mouse SR-BI HDL lipid transfer inhibition; Q61009; ldlA[mSR-BI] CHO cells, DiI-HDL uptake fluorescence, 3 h; inhibition, % at 12.5 µM; actives 0.96% (n = 320,000); AID 488896;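 active = mean replicate inhibition of at least 70% and a set share of replicates each scoring 70 or more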;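 note: 0% = median of neutral control wells and 100% = median of positive control wells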
# ABCB6 inh 2: blocks the human ABCB6 transporter; AID 602162; Q9NP58; fluorescence ratio to DMSO, % at 10 µM; actives 0.19% (n = 360,000); K562-ABCB6 porphyrin accumulation, flow cytometry, 1 h; active compounds read low;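 active = fluorescence ratio to DMSO below 75%, the collection mean minus 3 SD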;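 note: signal is porphyrin accumulated inside mitochondria; 100% equals median channel fluorescence of DMSO control wells; lower ratio means ABCB6 inhibition with less porphyrin fluorescence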
# Target sequence (Q9NP58 whole entry, looked up): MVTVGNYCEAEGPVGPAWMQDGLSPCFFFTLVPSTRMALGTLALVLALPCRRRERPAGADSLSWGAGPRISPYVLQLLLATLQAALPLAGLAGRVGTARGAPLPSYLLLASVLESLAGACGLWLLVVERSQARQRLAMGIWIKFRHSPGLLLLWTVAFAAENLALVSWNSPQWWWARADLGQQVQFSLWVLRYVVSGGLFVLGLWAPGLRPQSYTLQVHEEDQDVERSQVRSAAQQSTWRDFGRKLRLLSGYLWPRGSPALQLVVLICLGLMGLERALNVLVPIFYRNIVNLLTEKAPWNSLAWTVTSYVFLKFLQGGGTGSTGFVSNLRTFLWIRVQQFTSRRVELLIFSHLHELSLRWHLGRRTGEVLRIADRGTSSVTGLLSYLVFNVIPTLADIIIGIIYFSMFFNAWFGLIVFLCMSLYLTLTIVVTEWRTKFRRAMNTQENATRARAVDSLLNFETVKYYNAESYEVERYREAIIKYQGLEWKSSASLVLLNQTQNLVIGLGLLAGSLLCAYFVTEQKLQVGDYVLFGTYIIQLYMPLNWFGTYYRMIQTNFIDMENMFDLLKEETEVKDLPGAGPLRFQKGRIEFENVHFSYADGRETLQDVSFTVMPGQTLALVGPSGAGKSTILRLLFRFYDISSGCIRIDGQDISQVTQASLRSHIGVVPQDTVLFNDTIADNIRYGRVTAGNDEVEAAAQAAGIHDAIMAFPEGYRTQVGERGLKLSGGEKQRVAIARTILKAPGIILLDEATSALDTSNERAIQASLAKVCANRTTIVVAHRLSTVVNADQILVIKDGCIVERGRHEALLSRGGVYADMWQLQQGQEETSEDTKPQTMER
# SR-BI DiI-HDL act: activators of SR-BI mediated HDL lipid uptake; CHO ldlA[mSR-BI] cells, DiI-HDL uptake fluorescence, 3 h; 100 = double the neutral-control signal; activation, % at 12.5 µM; actives 0.096% (n = 320,000); AID 504775;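 active = mean replicate activation of at least 60% and every replicate at or above 60%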;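 note: 0% = median plate neutral-control signal and 100% = twice that signal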
#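 Assay system: LDL receptor-deficient CHO ldlA cells overexpressing murine SR-BI / Medium: BSA-supplemented, HEPES-buffered Ham's F12, pH 7.4 / Probe or stimulus: DiI-labelled HDL at 10 µg/mL final / Timing: compound with DiI-HDL co-incubation, 3 h at 37 °C / Technique: bottom-read cell fluorescence after medium removal, ex 550/em 595 nm / Measure: HDL uptake via cellular fluorescence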
# AHR act confirm: confirmation of human aryl hydrocarbon receptor activators | shares compounds with AHR activator | human cells, AHR-responsive luciferase reporter, luminescence | activation, % at 9 µM | actives 87% (n = 2,300); in the data active = activation above about 49%;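 note: HepG2 hepatoma cells carrying a DRE-driven firefly luciferase reporter; 0% = vehicle wells and 100% = reference agonist wells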
# PXR counter: PXR activation, counter-screen for AHR activators; shares compounds with AHR activator; cell-based PXR reporter, luciferase luminescence; activation, % at 11.6 µM; actives 88% (n = 2,300); AID 434939; in the data active = activation above about 11%;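 note: human hepatoma DPX-2 cells expressing full-length human PXR; 0% = DMSO and 100% = reference agonist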
# * = called active by the depositor; x = not tested or not shown.
SMILES,HIF activator,AHR activator,GAA850 FXN act,SR-BI HDL uptake,ABCB6 inh 2,SR-BI DiI-HDL act,others
Cc1c(C(=O)NCc2ccccc2CN2CCCC2)oc2c(F)cccc12,x,80*,0,-3,97,3,AHR act confirm=95*;PXR counter=39*
Fc1ccccc1Nc1n[nH]c(=S)s1,2,2,6,-15,112,15,
O=C(NCCc1cccc(F)c1)/C(=C/c1cccnc1)NC(=O)c1ccccc1,0,0,2,-4,104,4,
C[n+]1c2n(c3ccccc31)N=C(c1ccccc1)CS2,1,69*,2,-1,96,1,AHR act confirm=52*;PXR counter=32*
Cc1ccc(C)c(NC(=O)CN(C)C(=O)c2cc([N+](=O)[O-])ccc2N2CCOCC2)c1,0,0,0,-1,100,1,
CCOC(=O)c1sc(N(Cc2ccccc2)C(=O)COC(=O)c2ccccc2O)nc1C,0,16,4,-4,106,4,
S=C1NC(c2ccccc2)=CC(c2ccccc2)N1 (centres undefined),0,2,1,82*,94,-82,
O=C1NC(=Nc2ccccc2)S/C1=C/c1cccs1,2,116*,5,-17,113,17,AHR act confirm=120*;PXR counter=32*
O=C(CSc1nc2ccccc2s1)NNC(=S)Nc1ccc(Br)cc1,-1,53*,2,-5,90,5,
COc1ccccc1NC(=O)c1sc2nc(C)cc(C)c2c1N,0,50*,2,36,85,-36,
O=C(CSc1nc2ccccc2s1)NNC(=S)Nc1ccccc1,0,27,-1,3,100,-3,
Cc1ccc2c(c1)N=C(c1ccc(Cl)cc1)CO2,3,135*,3,-4,101,4,AHR act confirm=108*;PXR counter=31*
Cc1ccc(N=c2c([N+](=O)[O-])nn(-c3ccccc3)n2O)c(C)c1,3,25,5,17,100,-17,
C[C@H]1CN([C@@H](C)CO)C(=O)CCCn2cc(nn2)CO[C@@H]1CN(C)C(=O)OCc1ccccc1,x,x,x,x,98,x,
Nc1cc(=O)[nH]c(SCC(=O)Nc2cc(Cl)ccc2Cl)n1,0,2,2,-1,96,1,
CCOC(=O)N1CCN(c2ccc(Cl)c(Cl)c2)CC1,107*,-3,-2,16,103,-16,
CCOc1ccc(/C=N/NC(=O)Nc2ccccc2)cc1,3,61*,4,-4,97,4,
COc1ccc2oc(C(=O)NCc3ccccc3CN3CCCC3)c(C)c2c1,x,10,1,21,102,-21,
CCCCN(C(=O)NC(=O)Nc1nc2ccc(OC)cc2s1)S(C)(=O)=O,2,13,9.5*,-7,98,7,
O=C(CN1C(=O)NC2(CCCC2)C1=O)Nc1ccc(Cl)cc1C(F)(F)F,-2,3,-1,12,100,-12,
COc1cccc(N(C(=O)CCl)C(C(=O)NCCc2ccccc2)c2cccs2)c1 (centres undefined),1,-2,-12,24,104,-24,
O=C(O)c1cncc(SCc2ccccc2)n1,0,1,0,-7,95,7,
S=c1nc(-c2ccccc2)[nH]c2ccc(Br)cc12,1,53*,2,2,95,-2,
COc1ccc(Nc2nnc(-c3ccc(O)cc3)c3ccccc23)cc1C(N)=O,1,47,1,22,85,-22,
CCc1cc2cc(OC)ccc2nc1SCC(=O)NNC(=O)c1ccco1,0,82*,1,48,97,-48,AHR act confirm=16;PXR counter=14*
SMILES,HIF activator,AHR activator,GAA850 FXN act,SR-BI HDL uptake,ABCB6 inh 2,SR-BI DiI-HDL act,others
CCOC(=O)c1sc(N(Cc2ccccc2)C(=O)COC(=O)c2ccc(O)cc2)nc1C,10.0*,4,-9,-14,93,14,
c1ccc(C2=Nc3ccccc3OC2)cc1,-14,21,1,-9,91,9,
COc1ccccc1NC(=O)NC(N)=O,0,2,-2,-35,101,35,
CNC(=O)c1cc(Nc2nnc(C)c3ccccc23)ccc1OC,0,59*,0,-4,92,4,
COc1ccc(-c2cc(C(=O)N3CCN(S(=O)(=O)c4ccc(C)cc4)CC3)[nH]n2)cc1,0,111*,0,8,102,-8,AHR act confirm=2;PXR counter=13*
COc1ccccc1NC(=O)NC(=O)N(C(C)C)S(C)(=O)=O,0,60*,-2,21,100,-21,
Cc1c(Cl)cccc1N=c1c([N+](=O)[O-])nn(-c2ccccc2)n1O,1,55*,-1,8,101,-8,
c1ccc(C2=Nn3c(nnc3-c3ccncc3)SC2)cc1,5,22,-4,-13,100,13,
CCCCN(C(=O)NC(=O)Nc1ccccc1OC)S(C)(=O)=O,0,58*,-3,24,106,-24,
Clc1cccc(-c2ccc(-c3nc4ccccn4c3NCc3ccccc3)cc2)c1,x,98*,1,69,100,-69,AHR act confirm=71*;PXR counter=7
COc1ccccc1NC(=O)Nc1nnc(C(C)C)s1,2,60*,6,10,92,-10,
CCOc1ccc2nc(NC(=O)Nc3ccccc3)sc2c1,5,78*,4,51,94,-51,
Clc1ccc(C2=Nc3cc(Cl)ccc3OC2)cc1,4,104*,3,13,103,-13,AHR act confirm=129*;PXR counter=6
C[C@H](CO)N1C[C@H](C)[C@@H](CN(C)C(=O)NC2CCCC2)Oc2cc(Br)ccc2S1(=O)=O,x,x,-2,x,100,x,
COc1ccc(N(C(=O)CCl)C(C(=O)NCCc2ccccc2)c2cccs2)cc1Cl (centres undefined),-5,0,-10,-12,25*,12,
COC(=O)c1sc(-c2ccccc2)cc1NC(=O)C1CC1,0,15,0,20,98,-20,
Cc1ccc(-c2ccc(C(=O)O)c(C)n2)cc1,-1,1,-2,-9,97,9,
Cc1ccccc1N=C1c2cc([N+](=O)[O-])ccc2-c2ncccc21,0,31,3,-19,89,19,
CCOc1ccc(NC(=O)Nc2cc(-c3ccccc3)sc2C(=O)OC)cc1,0,47*,0,19,95,-19,
CN(Cc1ccccc1)S(=O)(=O)c1cc2c3c(c1)CCN3C(=O)CC2,0,0,0,29,93,-29,
CCCCN(C(=O)NC(=O)Nc1cc(C)ccc1C)S(C)(=O)=O,0,2,0,-1,91,1,

# Screening data deposited in PubChem by several laboratories.
